Experimental data pooled from the literature.
Lines come from different studies, so protocols differ.
Target: Delta-type opioid receptor (OPRD1, Homo sapiens, UniProt P41143)

Structure (SMILES)	assay	system	setting	measurement	value
CC[C@@H]1CN2CC[C@@]3(O)C(=Nc4cccc(-c5ccoc5)c43)[C@@H]2C[C@@H]1/C(=C\OC)C(=O)OC	β-arrestin recruitment, agonist	–	–	Emax	> 100%
Clc1ccc2c(C3CCN(CCc4c[nH]c5ccccc45)CC3)c[nH]c2c1	ligand displacement, radioligand	–	10 µM	inhibition	35%
C[C@H](C(=O)N[C@H]1COc2ccccc2[C@@H]1S(C)(=O)=O)c1ccc(F)cc1	ligand displacement	–	10 µM	inhibition	1%
Cc1cc(Nc2nccc(C)n2)cc(-c2cnc([C@@]3(O)CC[C@H](C(=O)O)C(C)(C)C3)s2)c1	ligand displacement	–	10 µM	inhibition	12.8%
Nc1ncc(-c2nc(N3CCOCC3)nc(N3CCOCC3)n2)c(C(F)F)n1	cell-free assay, radioligand	–	10 µM	remaining signal	103%
O=C(c1ccc(F)cc1)N1CC(COc2ccc(Br)cc2)(C(=O)O)C1	cell-free assay	–	10 µM	inhibition	-5.22%
CC(C)N1CCC[C@H]1CNC(=O)c1cn(C2CCCC2)c(=O)c2c1c1ccccc1n2C	ligand displacement, radioligand	–	10 µM	inhibition	6%
c1ccc(C(NCCNC(c2ccccc2)c2ccccc2)c2ccccc2)cc1	ligand displacement	–	10 µM	inhibition	81%
CCN(CC)CCCC[C@H](NC(=O)[C@H](CC(C)C)NC(=O)[C@H](C)NC(=O)[C@H](Cc1ccccc1)NC(=O)c1ccc(C(C)(C)C)cc1)C(=O)N[C@@H](CO)C(=O)OC	ligand displacement, radioligand	–	10 µM	remaining binding	71.4%
CC1(C)SSC(C)(C)[C@@H](NC(=O)[C@@H](N)Cc2ccc(O)cc2)C(=O)NCC(=O)N[C@@H](Cc2ccccc2)C(=O)N2CCN(CC2)C(=O)[C@H](Cc2ccccc2)NC(=O)CNC(=O)[C@@H]1NC(=O)[C@@H](N)Cc1ccc(O)cc1	cAMP, agonist, luciferase	HEK293	–	Emax	206%
CC[C@@H]1CN2CC[C@@]3(O)C(=Nc4cccc(-c5ccccc5)c43)[C@@H]2C[C@@H]1/C(=C\OC)C(=O)OC	β-arrestin recruitment, agonist	–	–	Emax	> 100%
COCc1c(-c2cc3cc(C)cc(OC)c3s2)c2c(N)ncnn2c1CN1CCNC(=O)C1	ligand displacement, radioligand	–	10 µM	inhibition	16%
